Measured values from different studies.
Lines come from different studies, so protocols differ.
Effect on: metabolic stability

| SMILES | system | conditions | quantity | result |
| --- | --- | --- | --- | --- |
| CCN(CCN)c1ccc(Nc2cc(NC3CC3)n3ncc(C#N)c3n2)cc1-n1cnnc1 | male CD-1 mouse, hepatocytes | 1 µM, serum-free | scaled CLint | < 32 mL/min/kg |
| CC1(CN)CCN(c2cnc3c(Sc4ccncc4Cl)n[nH]c3n2)CC1 | mouse, liver microsomes |  | scaled CLint | 8.71 mL/min/kg |
| CCOc1ccc2ccc(=O)oc2c1 | male CD-1 mouse, hepatocytes | 1 µM | hepatocyte CLint | > 46.2 µL/min/10⁶ cells |
| O=c1ccc2cc(O)ccc2o1 | mouse, liver microsomes |  | microsomal CLint | 170 µL/min/mg |
| O=c1ccc2ccc(O)cc2o1 | mouse, liver microsomes |  | scaled CLint | 3050 mL/min/kg |
| Cc1ccc(Cn2cc(C(=O)NN)c(=O)c3cc(Oc4ccccc4)ccc32)cc1 | male CD-1 mouse, liver microsomes | 1 µM | microsomal CLint | < 11.6 µL/min/mg |
| CC(C)Oc1ccc(S(=O)(=O)c2ccc(Oc3cc(OCC(N)=O)c(C(=O)C(Cl)Cl)cc3[N+](=O)[O-])cc2)cc1 | mouse, liver microsomes |  | microsomal CLint | 197 µL/min/mg |
| O=C(O)Cc1ccccc1Nc1c(Cl)cccc1Cl | mouse, liver microsomes |  | scaled CLint | 90.3 mL/min/kg |
